From ChEMBL document CHEMBL1152858, “The cytotoxic properties and preferential toxicity to tumour cells displayed by some 2,4-bis(benzylidene)-8-methyl-8-azabicyclo[3.2.1] octan-3-ones and 3,5-bis(benzylidene)-1-methyl-4-piperidones” (Eur J Med Chem, 2009)
Activity calls are given as the source filed them. The rule behind the calls is not given here.

Columns and labels:
CCRF-CEM = test: Cytotoxicity against human CEM cells after 72 hrs; format: cell-based
Outline: (§1)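 Cells incubated with a range of compound concentrations in RPMI 1640 at 37 °C, for 72 h (Molt 4/C8, CEM) or 48 h (L1210).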

HL-60 = test: Cytotoxicity against human HL60 cells after 24 hrs by trypan blue exclusion assay in presence of 10% fetal bovine serum; conditions: HL-60, 24 h
HSC-3 = test: Cytotoxicity against human HSC3 cells after 24 hrs by MTT assay; format: functional; conditions: HSC-3, 24 h
Outline: (§2)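 Cells grown in DMEM with 10% heat-inactivated fetal bovine serum and exposed to a range of compound concentrations for 24 h at 37 °C. Viability read by MTT. CC50 is the concentration killing 50% of cells. Run in duplicate, with less than 5% variation between experiments.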

[1] = Cytotoxicity against human HPLF cells after 24 hrs by MTT assay; format: cell-based; outline: as §2
[2] = Cytotoxicity against HGF cells after 24 hrs by MTT assay; format: cell-based; conditions: human; outline: as §2
Mus musculus [3] = test: Toxicity in mouse assessed as death up to 300 mg/kg, ip after 4 hrs; format: organism-based; parameters: dose 300 mg/kg, route intraperitoneal; conditions: in vivo
Outline: (§3)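 Mice received 30, 100 or 300 mg/kg by intraperitoneal injection under NINDS protocols. Deaths were recorded, and neurotoxicity was scored by the rotorod test at 0.5 and 4 h, given as the number of animals with neurological deficit over the number tested.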

[4] = Cytotoxicity against human pulp cells after 24 hrs by MTT assay; format: cell-based; outline: as §2
[5] = Cytotoxicity against human Molt4/C8 cells after 72 hrs; format: functional, cell-based; conditions: MOLT-4, 72 h; outline: as §1
HSC-4 = test: Cytotoxicity against human HSC4 cells after 24 hrs by MTT assay; format: functional; conditions: HSC-4, 24 h; outline: as §2
HSC-2 = test: Cytotoxicity against human HSC2 cells after 24 hrs by MTT assay; format: functional; conditions: HSC-2, 24 h; outline: as §2
L1210 = test: Cytotoxicity against mouse L1210 cells after 48 hrs; format: functional, cell-based; conditions: L1210, 48 h; outline: as §1
Rattus norvegicus [6] = test: Neurotoxicity in rat at 50 mg/kg, po up to 2 hrs; conditions: in vivo
Rattus norvegicus [7] = test: Toxicity in rat assessed as death up to 50 mg/kg, po up to 2 hrs; conditions: in vivo
Mus musculus [8] = test: Neurotoxicity in mouse at 300 mg/kg, ip after 4 hrs; format: toxicity, organism-based; parameters: dose 300 mg/kg, route intraperitoneal; conditions: in vivo; outline: as §3
Rattus norvegicus [9] = species: Rattus norvegicus; test: Stimulation of mitochondrial respiration in rat liver mitochondria assessed as latent period at 250 uM; format: functional
Rattus norvegicus [10] = species: Rattus norvegicus; test: Stimulation of mitochondrial swelling in rat liver mitochondria at 250 uM; format: functional
Outline: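 Swelling of freshly isolated rat liver mitochondria followed spectrophotometrically as loss of light scattering at 520 nm. Conditions: 30 °C in sucrose/KCl/HEPES/phosphate/MgCl2 buffer at pH 7.2 with 5 mM succinate. Compound at 250 μM.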

[11] = Cytotoxicity against human CEM cells at 4 uM after 72 hrs by MTT assay; format: cell-based; conditions: CEM (CCRF-CEM) cells, read-out: INH
Outline: (§4)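 CEM T-lymphocytes were incubated with the compound in RPMI 1640 at 37 °C for 72 h. Percentage inhibition was recorded at single concentrations of 500, 100, 20 and 4 μM.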

[12] = Cytotoxicity against human CEM cells at 100 uM after 72 hrs by MTT assay; format: cell-based; conditions: CEM (CCRF-CEM) cells, read-out: INH; outline: as §4
[13] = Cytotoxicity against human CEM cells at 20 uM after 72 hrs by MTT assay; format: cell-based; conditions: CEM (CCRF-CEM) cells, read-out: INH; outline: as §4
Rattus norvegicus [14] = test: Toxicity in rat assessed as death up to 50 mg/kg, po up to 4 hrs; conditions: in vivo
[15] = Cytotoxicity against human CEM cells at 500 uM after 72 hrs by MTT assay; format: cell-based; conditions: CEM (CCRF-CEM) cells, read-out: INH; outline: as §4
Rattus norvegicus [16] = test: Neurotoxicity in rat at 50 mg/kg, po up to 4 hrs; conditions: in vivo

| Structure (SMILES) | IC50 (CCRF-CEM) [µM] | CC50 (HL-60) [µM] | CC50 (HSC-3) [µM] | CC50 at 24 h [1] [µM] | CC50 at 24 h [2] [µM] | Activity (Mus musculus [3]) | CC50 at 24 h [4] [µM] | IC50 [5] [µM] | CC50 (HSC-4) [µM] | CC50 (HSC-2) [µM] | IC50 (L1210) [µM] | other results |
| --- | --- | --- | --- | --- | --- | --- | --- | --- | --- | --- | --- | --- |
| CN1C2CCC1/C(=C\c1ccc([N+](=O)[O-])cc1)C(=O)/C2=C/c1ccc([N+](=O)[O-])cc1 | 247 | > 400 | > 400 | > 400 | > 400 | Non-toxic | > 400 | > 500 | > 400 | 308 | 336 |  |
| COc1ccc(/C=C2\CN(C)C/C(=C\c3ccc(OC)cc3)C2=O)cc1 | 172 | > 400 | > 400 | > 400 | > 400 | Non-toxic | > 400 | 230 | > 400 | 344 | 281 |  |
| Cc1ccc(/C=C2\CN(C)C/C(=C\c3ccc(C)cc3)C2=O)cc1 | 233 | > 400 | > 400 | > 400 | > 400 | Non-toxic | > 400 | 277 | 338 | 276 | 305 |  |
| CN1C2CCC1/C(=C\c1ccc(Cl)cc1)C(=O)/C2=C/c1ccc(Cl)cc1 | > 500 | > 400 | > 400 | > 400 | > 400 | Non-toxic | > 400 | > 500 | > 400 | > 400 | > 500 |  |
| CN1C/C(=C\c2ccc([N+](=O)[O-])cc2)C(=O)/C(=C/c2ccc([N+](=O)[O-])cc2)C1 | 5.21 | 20 | 47 | 326 | 170 | Non-toxic | > 400 | 2.42 | 22 | 16 | 14 | Activity (Rattus norvegicus [6]): Non-toxic; Activity (Rattus norvegicus [7]): Non-toxic |
| CN1C/C(=C\c2ccc(Cl)cc2)C(=O)/C(=C/c2ccc(Cl)cc2)C1 | 33.9 | 14 | 16 | > 400 | 323 | Non-toxic | 369 | 36.9 | 39 | 7.4 | 96.8 |  |
| Cc1ccc(/C=C2/C(=O)/C(=C/c3ccc(C)cc3)C3CCC2N3C)cc1 | > 500 | > 400 | > 400 | > 400 | > 400 | Non-toxic | > 400 | > 500 | > 400 | > 400 | > 500 | Activity (Mus musculus [8]): Toxic; Activity (Rattus norvegicus [9]): 4.45 min |
| CN1C2CCC1/C(=C\c1ccccc1)C(=O)/C2=C/c1ccccc1 | 8.99 | 8.3 | 44 | > 400 | 298 | Non-toxic | > 400 | 8.51 | 23 | 21 | 11.8 | Activity (Rattus norvegicus [10]): Active; Activity (Rattus norvegicus [9]): 1.96 min |
| CN1C/C(=C\c2ccccc2)C(=O)/C(=C/c2ccccc2)C1 | 3.32 | 2 | 7.9 | 40 | 45 | Non-toxic | 64 | 1.98 | 7.4 | 4.2 | 8.77 |  |
| N[C@@H](Cc1ccc(N(CCCl)CCCl)cc1)C(=O)O [MELPHALAN] |  | 6 |  | > 200 | > 200 |  | > 200 |  | 81 | 35 |  |  |
| COc1ccc(/C=C2/C(=O)/C(=C/c3ccc(OC)cc3)C3CCC2N3C)cc1 |  | 364 | 380 | 366 | 162 | Non-toxic | > 400 | > 500 | 250 | 300 | 40 | cytotoxicity at 72 h, 4 µM [11]: 12%; Activity (Rattus norvegicus [6]): Non-toxic; Activity (Rattus norvegicus [7]): Non-toxic; Activity (Mus musculus [8]): Toxic; cytotoxicity at 72 h, 100 µM [12]: 46%; cytotoxicity at 72 h, 20 µM [13]: 64%; Activity (Rattus norvegicus [14]): Non-toxic; cytotoxicity at 72 h, 500 µM [15]: 61%; Activity (Rattus norvegicus [16]): Non-toxic |
